# Measurements published in ChEMBL document CHEMBL2346629, “Discovery and characterization of novel allosteric FAK inhibitors” (Eur J Med Chem, 2013).
# Columns and labels:
# Focal adhesion kinase 1 [1] = molecular target: T1, Focal adhesion kinase 1 (Homo sapiens, UniProt Q05397); test: Inhibition of human FLAG-tagged unphosphorylated full length FAK expressed in baculovirus expression system incubated for 60 mins prior to 1000 uM of ATP addition by AlphaScreen assay
# [2] = molecular target: Mast/stem cell growth factor receptor Kit (Homo sapiens, UniProt P10721, D816V); test: Inhibition of c-Kit D816V mutant (unknown origin) using [gamma-33P]ATP
# Method in brief: (§1)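 Radiometric kinase profiling service covering 288 kinases (261 wild-type, 27 mutant). Inhibition was read as incorporation from [γ-³³P]ATP.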
# [3] = Inhibition of PDGFRa D824V mutant (unknown origin) using [gamma-33P]ATP; parameters: species or system Homo sapiens
# [4] = molecular target: Myosin light chain kinase, smooth muscle (Homo sapiens, UniProt Q15746); test: Inhibition of MLCK (unknown origin) using [gamma-33P]ATP; method in brief: as §1
# [5] = molecular target: Mitogen-activated protein kinase kinase kinase kinase 4 (Homo sapiens, UniProt O95819); test: Inhibition of HGK (unknown origin) using [gamma-33P]ATP; method in brief: as §1
# Focal adhesion kinase 1 [6] = molecular target: T1, Focal adhesion kinase 1; test: Inhibition of human GST-tagged phosphorylated full length FAK incubated for 60 mins prior to 1000 uM of ATP addition by HTRF analysis
# Focal adhesion kinase 1 [7] = molecular target: T1, Focal adhesion kinase 1; test: Inhibition of human FLAG-tagged unphosphorylated full length FAK expressed in baculovirus expression system incubated for 60 mins prior to 0.5 uM of ATP addition by AlphaScreen assay
# [8] = molecular target: T2, Protein-tyrosine kinase 2-beta (Homo sapiens, UniProt Q14289); test: Inhibition of human GST-tagged phosphorylated full length PYK2 (1 to 967) using Poly-(GT)-biotin as substrate by HTRF analysis in presence of [gamma-33P]ATP
# Focal adhesion kinase 1 [9] = molecular target: T1, Focal adhesion kinase 1; test: Inhibition of human GST-tagged phosphorylated full length FAK incubated for 5 mins prior to 0.5 uM of ATP addition by HTRF analysis
# Focal adhesion kinase 1 [10] = molecular target: T1, Focal adhesion kinase 1; test: Inhibition of human FLAG-tagged unphosphorylated full length FAK expressed in baculovirus expression system incubated for 5 mins prior to 0.5 uM ATP addition by AlphaScreen assay
# [11] = molecular target: Tyrosine-protein kinase Fyn (Homo sapiens, UniProt P06241); test: Inhibition of FYN (unknown origin) using [gamma-33P]ATP; method in brief: as §1
# Focal adhesion kinase 1 [12] = molecular target: T1, Focal adhesion kinase 1; test: Inhibition of human GST-tagged phosphorylated full length FAK incubated for 60 mins prior to 0.5 uM of ATP addition by HTRF analysis
# Focal adhesion kinase 1 [13] = molecular target: T1, Focal adhesion kinase 1; test: Inhibition of human FLAG-tagged unphosphorylated full length FAK expressed in baculovirus expression system incubated for 5 mins prior to 1000 uM of ATP addition by AlphaScreen assay
# [14] = molecular target: Mitogen-activated protein kinase kinase kinase kinase 2 (Homo sapiens, UniProt Q12851); test: Inhibition of GCK (unknown origin) using [gamma-33P]ATP; method in brief: as §1
# Focal adhesion kinase 1 [15] = molecular target: T1, Focal adhesion kinase 1
# [16] = molecular target: Tyrosine-protein kinase Yes (Homo sapiens, UniProt P07947); test: Inhibition of YES (unknown origin) using [gamma-33P]ATP; method in brief: as §1
# [17] = molecular target: T2, Protein-tyrosine kinase 2-beta; test: Inhibition of human 6His-tagged unphosphorylated PYK2 (1 to 967) using Poly-(GT)-biotin as substrate by AlphaScreen assay in presence of [gamma-33P]ATP
# [18] = molecular target: Mitogen-activated protein kinase kinase kinase 9 (Homo sapiens, UniProt P80192); test: Inhibition of MLK1 (unknown origin) using [gamma-33P]ATP; method in brief: as §1
# [19] = molecular target: Tyrosine-protein kinase Fgr (Homo sapiens, UniProt P09769); test: Inhibition of FGR (unknown origin) using [gamma-33P]ATP
# Method in brief: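 Reaction Biology HotSpot radiometric profiling panel of 288 kinases (261 wild-type, 27 mutant). Kinase activity was read out by incorporation of [γ-33P]ATP.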
# Focal adhesion kinase 1 [20] = molecular target: T1, Focal adhesion kinase 1; remark: listed apart in the source
# Focal adhesion kinase 1 [21] = molecular target: T1, Focal adhesion kinase 1; remark: listed apart in the source
# Focal adhesion kinase 1 [22] = molecular target: T1, Focal adhesion kinase 1; test: Inhibition of human GST-tagged phosphorylated full length FAK incubated for 5 mins prior to 1000 uM of ATP addition by HTRF analysis
# Focal adhesion kinase 1 [23] = molecular target: T1, Focal adhesion kinase 1; remark: listed apart in the source
# [24] = molecular target: Serine/threonine-protein kinase Chk2 (Homo sapiens, UniProt O96017); test: Inhibition of CHK2 (unknown origin) using [gamma-33P]ATP
# Method in brief: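 Radiometric profiling across 288 kinases (261 wild-type, 27 mutant), run as an outsourced service. Inhibition read out as [gamma-33P]ATP incorporation into substrate.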
# T1 sequence (Q05397 whole entry): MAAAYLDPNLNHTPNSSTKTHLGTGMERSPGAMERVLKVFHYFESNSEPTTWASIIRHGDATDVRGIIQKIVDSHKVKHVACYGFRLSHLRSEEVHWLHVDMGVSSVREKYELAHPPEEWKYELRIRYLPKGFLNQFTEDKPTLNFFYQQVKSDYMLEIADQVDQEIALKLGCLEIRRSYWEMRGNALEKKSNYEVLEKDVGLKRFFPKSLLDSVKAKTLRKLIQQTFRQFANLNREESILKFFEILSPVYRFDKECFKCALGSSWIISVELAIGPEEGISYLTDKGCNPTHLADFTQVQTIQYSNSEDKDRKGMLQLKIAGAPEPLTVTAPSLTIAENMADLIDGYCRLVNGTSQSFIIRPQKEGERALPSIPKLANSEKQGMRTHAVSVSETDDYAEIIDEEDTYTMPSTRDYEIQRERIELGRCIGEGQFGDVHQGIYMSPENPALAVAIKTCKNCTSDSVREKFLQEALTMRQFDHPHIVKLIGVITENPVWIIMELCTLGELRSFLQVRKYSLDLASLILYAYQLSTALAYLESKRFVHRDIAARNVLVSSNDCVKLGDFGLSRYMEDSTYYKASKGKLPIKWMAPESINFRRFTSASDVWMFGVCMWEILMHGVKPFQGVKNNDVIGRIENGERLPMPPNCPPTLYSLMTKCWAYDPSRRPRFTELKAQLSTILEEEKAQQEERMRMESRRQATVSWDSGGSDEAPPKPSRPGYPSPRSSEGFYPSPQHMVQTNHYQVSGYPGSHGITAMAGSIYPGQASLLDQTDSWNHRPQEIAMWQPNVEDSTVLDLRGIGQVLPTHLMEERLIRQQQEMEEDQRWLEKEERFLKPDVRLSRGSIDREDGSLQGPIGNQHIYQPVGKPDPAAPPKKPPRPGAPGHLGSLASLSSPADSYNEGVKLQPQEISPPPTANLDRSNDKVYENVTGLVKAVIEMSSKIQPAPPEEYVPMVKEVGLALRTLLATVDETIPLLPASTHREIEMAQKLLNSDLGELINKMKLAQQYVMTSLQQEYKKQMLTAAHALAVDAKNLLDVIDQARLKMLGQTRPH
# Serine/threonine-protein kinase Chk2, sequence (O96017 whole entry): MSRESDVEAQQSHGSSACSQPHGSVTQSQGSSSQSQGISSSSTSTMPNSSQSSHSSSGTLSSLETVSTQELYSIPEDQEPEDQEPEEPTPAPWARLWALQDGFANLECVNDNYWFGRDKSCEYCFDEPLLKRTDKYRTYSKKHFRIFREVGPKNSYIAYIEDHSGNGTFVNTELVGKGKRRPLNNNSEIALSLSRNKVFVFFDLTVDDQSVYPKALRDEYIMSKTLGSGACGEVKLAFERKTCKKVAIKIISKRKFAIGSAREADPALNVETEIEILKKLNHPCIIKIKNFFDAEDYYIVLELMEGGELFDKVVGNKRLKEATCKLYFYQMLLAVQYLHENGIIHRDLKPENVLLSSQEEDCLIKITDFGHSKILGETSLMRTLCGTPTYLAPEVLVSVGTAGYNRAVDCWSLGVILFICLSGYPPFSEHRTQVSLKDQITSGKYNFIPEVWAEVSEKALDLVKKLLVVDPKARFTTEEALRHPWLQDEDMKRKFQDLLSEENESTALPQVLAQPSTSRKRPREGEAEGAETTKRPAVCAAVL
# Mitogen-activated protein kinase kinase kinase 9, sequence (P80192 whole entry): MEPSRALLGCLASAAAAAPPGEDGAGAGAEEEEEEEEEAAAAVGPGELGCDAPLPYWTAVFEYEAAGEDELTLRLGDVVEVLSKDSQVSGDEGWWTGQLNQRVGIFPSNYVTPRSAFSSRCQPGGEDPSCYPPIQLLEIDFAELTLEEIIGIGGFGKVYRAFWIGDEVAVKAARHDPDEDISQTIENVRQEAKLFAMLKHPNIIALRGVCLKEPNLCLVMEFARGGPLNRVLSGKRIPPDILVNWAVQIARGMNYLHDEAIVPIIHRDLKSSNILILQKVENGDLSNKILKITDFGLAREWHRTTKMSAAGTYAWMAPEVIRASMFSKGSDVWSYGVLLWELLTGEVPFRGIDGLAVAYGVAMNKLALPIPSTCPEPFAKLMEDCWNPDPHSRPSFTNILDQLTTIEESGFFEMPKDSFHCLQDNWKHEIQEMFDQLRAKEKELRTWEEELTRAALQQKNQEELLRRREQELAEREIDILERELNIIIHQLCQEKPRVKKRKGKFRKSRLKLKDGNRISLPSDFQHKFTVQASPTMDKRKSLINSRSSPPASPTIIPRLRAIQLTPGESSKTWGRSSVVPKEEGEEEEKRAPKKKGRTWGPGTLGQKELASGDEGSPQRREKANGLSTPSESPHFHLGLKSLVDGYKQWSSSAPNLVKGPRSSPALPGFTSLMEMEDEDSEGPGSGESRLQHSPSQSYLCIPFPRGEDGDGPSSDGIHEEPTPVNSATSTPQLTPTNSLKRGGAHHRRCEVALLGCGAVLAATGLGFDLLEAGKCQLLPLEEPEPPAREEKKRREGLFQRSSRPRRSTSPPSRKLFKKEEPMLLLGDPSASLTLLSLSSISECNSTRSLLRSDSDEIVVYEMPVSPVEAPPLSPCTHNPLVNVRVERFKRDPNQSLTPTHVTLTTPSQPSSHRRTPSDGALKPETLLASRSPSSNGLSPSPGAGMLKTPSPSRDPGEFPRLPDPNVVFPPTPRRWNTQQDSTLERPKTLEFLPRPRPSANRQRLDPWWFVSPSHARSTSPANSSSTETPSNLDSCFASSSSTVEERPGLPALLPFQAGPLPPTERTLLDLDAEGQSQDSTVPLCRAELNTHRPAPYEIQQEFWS
# Tyrosine-protein kinase Yes, sequence (P07947 whole entry): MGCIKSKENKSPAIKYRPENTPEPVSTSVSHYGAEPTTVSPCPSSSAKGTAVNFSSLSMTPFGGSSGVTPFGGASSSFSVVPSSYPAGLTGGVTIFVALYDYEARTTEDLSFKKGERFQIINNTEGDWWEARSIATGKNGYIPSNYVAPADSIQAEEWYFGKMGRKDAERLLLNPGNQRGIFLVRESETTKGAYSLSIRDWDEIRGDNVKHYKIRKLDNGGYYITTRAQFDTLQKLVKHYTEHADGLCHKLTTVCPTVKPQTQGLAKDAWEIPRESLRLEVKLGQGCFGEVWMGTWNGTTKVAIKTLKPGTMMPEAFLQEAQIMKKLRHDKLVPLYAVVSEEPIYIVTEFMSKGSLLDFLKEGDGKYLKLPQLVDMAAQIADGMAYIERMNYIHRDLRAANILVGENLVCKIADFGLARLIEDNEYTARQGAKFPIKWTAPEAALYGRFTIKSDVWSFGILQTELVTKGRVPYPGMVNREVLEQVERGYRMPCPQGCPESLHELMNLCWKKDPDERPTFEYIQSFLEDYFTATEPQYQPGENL
# Mast/stem cell growth factor receptor Kit, sequence (P10721 26-976 D816V limits assumed): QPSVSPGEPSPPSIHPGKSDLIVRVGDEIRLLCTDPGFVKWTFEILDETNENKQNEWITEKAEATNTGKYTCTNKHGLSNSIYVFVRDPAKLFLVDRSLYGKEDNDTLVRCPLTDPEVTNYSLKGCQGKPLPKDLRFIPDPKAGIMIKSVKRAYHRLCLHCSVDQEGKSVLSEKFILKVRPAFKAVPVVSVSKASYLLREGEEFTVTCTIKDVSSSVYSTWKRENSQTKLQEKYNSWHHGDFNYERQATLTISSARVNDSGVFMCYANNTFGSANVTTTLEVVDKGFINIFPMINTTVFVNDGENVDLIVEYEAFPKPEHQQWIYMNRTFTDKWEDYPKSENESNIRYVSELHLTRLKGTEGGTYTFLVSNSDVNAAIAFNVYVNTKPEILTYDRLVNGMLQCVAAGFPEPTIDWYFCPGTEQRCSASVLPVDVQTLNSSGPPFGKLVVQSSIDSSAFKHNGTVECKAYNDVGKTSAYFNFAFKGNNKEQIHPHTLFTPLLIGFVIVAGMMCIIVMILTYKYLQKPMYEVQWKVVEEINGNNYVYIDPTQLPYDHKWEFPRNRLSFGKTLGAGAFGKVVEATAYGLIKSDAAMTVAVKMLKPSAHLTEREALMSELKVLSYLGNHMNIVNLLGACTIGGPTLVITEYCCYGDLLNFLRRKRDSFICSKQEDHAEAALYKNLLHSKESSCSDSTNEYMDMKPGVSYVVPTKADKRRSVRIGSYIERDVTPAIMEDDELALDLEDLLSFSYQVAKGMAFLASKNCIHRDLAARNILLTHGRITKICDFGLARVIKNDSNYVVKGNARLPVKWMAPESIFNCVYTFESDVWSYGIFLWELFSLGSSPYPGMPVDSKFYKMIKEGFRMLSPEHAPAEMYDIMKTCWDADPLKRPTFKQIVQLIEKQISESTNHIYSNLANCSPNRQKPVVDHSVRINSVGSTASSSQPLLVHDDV
# Tyrosine-protein kinase Fgr, sequence (P09769 whole entry): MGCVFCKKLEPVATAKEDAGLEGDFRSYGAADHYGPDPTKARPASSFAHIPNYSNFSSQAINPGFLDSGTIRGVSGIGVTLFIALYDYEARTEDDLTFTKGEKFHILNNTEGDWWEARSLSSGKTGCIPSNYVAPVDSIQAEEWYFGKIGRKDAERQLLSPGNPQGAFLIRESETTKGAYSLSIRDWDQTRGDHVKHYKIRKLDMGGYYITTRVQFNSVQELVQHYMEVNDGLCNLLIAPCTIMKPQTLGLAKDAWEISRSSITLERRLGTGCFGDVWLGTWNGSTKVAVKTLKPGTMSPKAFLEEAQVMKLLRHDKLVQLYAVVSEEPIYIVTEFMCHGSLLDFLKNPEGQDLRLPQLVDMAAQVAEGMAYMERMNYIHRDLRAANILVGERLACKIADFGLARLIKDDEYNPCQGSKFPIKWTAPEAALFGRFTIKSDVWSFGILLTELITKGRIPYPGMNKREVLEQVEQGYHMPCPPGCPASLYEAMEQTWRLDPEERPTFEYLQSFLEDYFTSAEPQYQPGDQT
IC50 [2],IC50 [4],IC50 [5],IC50 [11],IC50 [14],IC50 [16],IC50 [18],IC50 [19],IC50 [24],SMILES,further results
> 10 µM,> 10 µM,> 10 µM,> 10 µM,> 10 µM,> 10 µM,> 10 µM,> 10 µM,> 10 µM,CCc1ccc(-c2ccc3c(c2)-c2c(cnn2CC)S(=O)(=O)N3C)cc1,IC50 (Focal adhesion kinase 1 [1]): 3.2 µM; IC50 [3]: > 10 µM; IC50 (Focal adhesion kinase 1 [6]): > 30 µM; IC50 (Focal adhesion kinase 1 [7]): 3.2 µM; IC50 [8]: > 30 µM; IC50 (Focal adhesion kinase 1 [9]): > 30 µM; IC50 (Focal adhesion kinase 1 [10]): > 10 µM; IC50 (Focal adhesion kinase 1 [12]): > 30 µM; IC50 (Focal adhesion kinase 1 [13]): > 10 µM; IC50 (Focal adhesion kinase 1 [15]): 1.3 µM; IC50 [17]: > 30 µM; IC50 (Focal adhesion kinase 1 [20]): 1 µM; IC50 (Focal adhesion kinase 1 [21]): 3 µM; IC50 (Focal adhesion kinase 1 [22]): > 30 µM; IC50 (Focal adhesion kinase 1 [23]): 1.6 µM
2.8 µM,4 µM,1.6 µM,2.8 µM,3 µM,1.8 µM,0.37 µM,1.9 µM,3.4 µM,CCc1ccc(-c2ccc3c(c2)-c2n[nH]cc2S(=O)(=O)N3C)cc1,–
